The record followed here is ChEMBL document CHEMBL1240504, “Synthesis of substituted thieno[2,3-d]pyrimidine-2,4-dithiones and their S-glycoside analogues as potential antiviral and antibacterial agents” (Eur J Med Chem, 2010).

In brackets after ≈: the same amount, converted by molar mass. A value given as a limit tells only on which side of the number the result lay.

The test system of series [1] is Staphylococcus aureus. As to the kind of experiment: Antibacterial activity against Staphylococcus aureus MTCC 1144 at 64 mg/ml after 16 hrs by disk diffusion test. The series is classed as functional. The note with it: MTCC 1144, 16 h, read-out: IZ. Summed up: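 Disk diffusion (zone of inhibition). Bacterial isolate spread evenly over an agar plate. A filter disk carrying a known amount of compound was placed on the surface and the compound left to diffuse. The inhibition zone in the lawn was read after 16 h incubation.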
A general note: A growth-free zone around the sample is the usual read-out of agar diffusion tests.

The nature of series [2]: Therapeutic index, ratio of IC50 for human CEM cells to EC50 for HIV1. In kind it is cell-based, CCRF-CEM. To be noted: read-out: Ratio IC50/EC50. The procedure, abridged: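 CEM T4 lymphocytes, with or without HIV-1, were incubated with serially diluted compounds (DMSO solution diluted 1:100 in medium; 1:200 final dilution after cells and virus were added) at 37 °C in 5% CO2 for 6 days. Controls were untreated and AZT-treated. Read-out was XTT formazan, measured spectrophotometrically plus microscopy. EC50 is 50% protection from cytopathic effect; IC50 is 50% growth inhibition in uninfected cultures.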

Series [3] deals with Staphylococcus aureus. As to the kind of experiment: Antibacterial activity against Staphylococcus aureus MTCC 1144 at 128 mg/ml after 16 hrs by disk diffusion test. In kind it is functional. Further details: dose or concentration left out as unconfirmed. To be noted: MTCC 1144, 16 h, read-out: IZ.
Series [4] deals with Escherichia coli. Description: Antibacterial activity against Escherichia coli MTCC 41 at 64 mg/ml after 16 hrs by disk diffusion test. The series is classed as functional. The note with it: MTCC 41, 16 h, read-out: IZ. More on the design: dose or concentration left out as unconfirmed.
In the next series the test system is CCRF-CEM. As to the kind of experiment: Cytotoxicity against […] human CEM cells after 6 days by XTT assay. In kind it is cell-based. The note with it: 144 h. The procedure, abridged:
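Uninfected CEM cultures given serial compound dilutions (DMSO, 1:200 final dilution). Incubated 6 days at 37 °C, 5% CO2, then read by XTT formazan. IC50 is the molar concentration causing 50% inhibition of cell growth.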
For orientation: Tetrazolium dyes change colour on reduction, which living cells bring about.

The next series has as its system Vero. Description: Cytotoxicity against african green monkey Vero cells assessed as loss of monolayer present around the plaques. In kind it is cell-based. The note with it: Chlorocebus sabaeus. Summed up: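 Vero monolayers in serial-dilution trays with HSV-1, run in triplicate, 6 h at 37 °C, 5% CO2. Cells fixed with 3.7% formaldehyde and examined visually. IC50 is the concentration giving about 50% loss of the monolayer around HSV-1 plaques.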

Series [5] has as its system Staphylococcus aureus. As to the kind of experiment: Antibacterial activity against Staphylococcus aureus MTCC 1144 after 12 to 16 hrs by turbidity assay. The series is classed as functional. Summed up:
(§1)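 Broth dilution MIC in LB broth. Tubes inoculated, incubated 12–16 h and scored by eye for turbidity (growth) versus clear (no growth).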

For series [6], the system named is Human immunodeficiency virus 1. As to the kind of experiment: Antiviral activity against HIV1 infected in human CEM cells assessed as protection against virus-induced cytopathic effect after 6 days by XTT assay. The series is classed as functional, organism-based. The note with it: Human immunodeficiency virus 1, CCRF-CEM, 144 h. Summed up:
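CEM T4 lymphocytes received serially diluted compounds (DMSO stock diluted 1:100 in medium, 1:200 final dilution), then HIV-1. Incubated 6 days at 37 °C, 5% CO2. Formazan read spectrophotometrically after XTT, with microscopic check for viable cells. EC50 is the concentration giving 50% protection against the HIV cytopathic effect. AZT-treated wells served as positive control.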
Background: Cytopathic effects are the visible damage that an infection or toxin causes in cultured cells.

The test system of series [7] is Escherichia coli. Description: Antibacterial activity against Escherichia coli MTCC 41 at 128 mg/ml after 16 hrs by disk diffusion test. The series is classed as functional. More on the design: dose or concentration left out as unconfirmed. To be noted: MTCC 41, 16 h, read-out: IZ.
Series [8] has as its system Human alphaherpesvirus 1. As to the kind of experiment: Antiviral activity against HSV1 infected in african green monkey Vero cells after 6 hrs by plaque reduction assay. Further details: scale not given: the % may be the effect or the level left. In kind it is functional. Summed up:
(§2)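 Modified plaque reduction in 96-well trays with no thickening overlay. Compounds dissolved in DMSO and diluted into medium, then serially diluted and added in triplicate to confluent Vero monolayers. Titred HSV-1 added in medium with 10% calf serum. Incubated 6 h at 37 °C, 5% CO2. Cells fixed with 3.7% formaldehyde and examined visually. The end-point concentration was taken from the dilution series.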

Series [9] relates to Escherichia coli. As to the kind of experiment: Antibacterial activity against Escherichia coli MTCC 41 after 12 to 16 hrs by turbidity assay. In kind it is functional. Summed up: as §1
The subject of series [10] is Pseudomonas putida. Description: Antibacterial activity against ampicillin-resistant Pseudomonas putida MTCC 1072 at 128 mg/ml after 16 hrs by disk diffusion test. The series is classed as functional. More on the design: dose or concentration left out as unconfirmed. The note with it: MTCC 1072, 16 h, read-out: IZ.
Series [11] deals with Pseudomonas putida. As to the kind of experiment: Antibacterial activity against ampicillin-resistant Pseudomonas putida MTCC 1072 after 12 to 16 hrs by turbidity assay. The series is classed as functional. The procedure, abridged: as §1
In series [12] the test system is Pseudomonas putida. As to the kind of experiment: Antibacterial activity against ampicillin-resistant Pseudomonas putida MTCC 1072 at 64 mg/ml after 16 hrs by disk diffusion test. The series is classed as functional. More on the design: dose or concentration left out as unconfirmed. To be noted: MTCC 1072, 16 h, read-out: IZ.
Series [13] relates to Human alphaherpesvirus 1. As to the kind of experiment: Antiviral activity against HSV1 infected in african green monkey Vero cells assessed as minimum antiviral concentration after 6 hrs. The series is classed as functional. Summed up: as §2

On to `CC(=O)OC[C@H]1O[C@@H](Sc2nc3sc4c(c3c(=S)[nH]2)CCCCC4)[C@@H](OC(C)=O)[C@@H]1OC(C)=O`, for which the zone of inhibition at 64000 µg/mL with Staphylococcus aureus [1] is below 1 mm. Also, the selectivity ratio in [2] was above 1. Moreover, the zone of inhibition with Staphylococcus aureus [3], in the series on Escherichia coli [4], in the series on Escherichia coli [7], with Pseudomonas putida [10] and with Pseudomonas putida [12] was below 1 mm each time. In addition, the IC50 (in general, the concentration at which inhibition is half-maximal) in the series on CCRF-CEM was above 100 µM; with Vero it was 1.15 µM. Moreover, the MIC against Staphylococcus aureus [5], in the series with Escherichia coli [9] and against Pseudomonas putida [11] was above 128 µg/mL each time. Also, the EC50 (usually the concentration at which the effect is half-maximal) in series [6] was above 100 µM. In addition, the Activity in the series on Human alphaherpesvirus 1 [8] is recorded as 0%.
As for `OC[C@H]1O[C@@H](Sc2nc3sc4c(c3c(=S)[nH]2)CCCC4)[C@@H](O)[C@@H]1O`, the zone of inhibition at 64000 µg/mL in the series with Staphylococcus aureus [1] was above 2 mm. In addition, in [2], the selectivity ratio is above 1. Also, the zone of inhibition in the series on Staphylococcus aureus [3] is above 2 mm; in the series on Escherichia coli [4], above 2 mm; in the series with Escherichia coli [7], above 3 mm; in the series with Pseudomonas putida [10] it was above 3 mm; in the series on Pseudomonas putida [12], above 3 mm. Moreover, the IC50 in the series with CCRF-CEM is above 100 µM; with Vero, above 1.7 µM. The minimum inhibitory concentration (MIC) (as a rule, the lowest concentration that inhibits growth of the organism) was above 128 µg/mL in the series with Staphylococcus aureus [5], 128 µg/mL (≈ 331 µM) in the series with Escherichia coli [9] and 64 µg/mL (≈ 166 µM) in the series on Pseudomonas putida [11]. Further, in series [6], the EC50 is above 100 µM. The Activity with Human alphaherpesvirus 1 [8] was found to be 30%. For the same compound, in the series with Human alphaherpesvirus 1 [13], the MAC was 0.29 µM.
For the compound `OC[C@H]1O[C@@H](Sc2nc3sc4c(c3c(=S)[nH]2)CCCCC4)[C@@H](O)[C@@H]1O`, the zone of inhibition at 64000 µg/mL with Staphylococcus aureus [1] was above 2 mm. Also, in [2], the selectivity ratio was above 1. For the same compound, the zone of inhibition in the series on Staphylococcus aureus [3] is above 3 mm; in the series with Escherichia coli [4], above 2 mm; in the series on Escherichia coli [7] it was above 3 mm; with Pseudomonas putida [10], above 3 mm; with Pseudomonas putida [12] it was above 2 mm. The results for the IC50 with CCRF-CEM and in the series on Vero were above 100 µM and above 1.46 µM, respectively. Besides, the minimal inhibitory concentration (MIC) against Staphylococcus aureus [5], in the series on Escherichia coli [9] and against Pseudomonas putida [11] was 128 µg/mL (≈ 320 µM) throughout. Besides, the 50% effective concentration (EC50) in series [6] was above 100 µM. This compound came in with an Activity in the series with Human alphaherpesvirus 1 [8] of 24%. Besides, the MAC in the series on Human alphaherpesvirus 1 [13] is 0.21 µM.
As for `CC(=O)OC[C@H]1O[C@@H](Sc2nc3sc4c(c3c(=S)[nH]2)CCCC4)[C@H](OC(C)=O)[C@@H](OC(C)=O)[C@@H]1OC(C)=O`, the zone of inhibition at 64000 µg/mL in the series on Staphylococcus aureus [1] is below 1 mm. For the same compound, the selectivity ratio in series [2] is above 1. Further, the zone of inhibition was below 1 mm in the series with Staphylococcus aureus [3]; below 1 mm with Escherichia coli [4]; above 2 mm with Escherichia coli [7]; above 2 mm with Pseudomonas putida [10]; above 2 mm with Pseudomonas putida [12]. For the same compound, the IC50 with CCRF-CEM was above 100 µM; in the series with Vero, 0.56 µM. Besides, the minimum inhibitory concentration (MIC) in the series on Staphylococcus aureus [5], with Escherichia coli [9] and against Pseudomonas putida [11] was above 128 µg/mL in each case. Also, the EC50 in [6] is above 100 µM. Moreover, in the series with Human alphaherpesvirus 1 [8], the Activity is given as 0%.
Turning to `OC[C@H]1O[C@@H](Sc2nc3sc4c(c3c(=S)[nH]2)CCCC4)[C@H](O)[C@@H](O)[C@@H]1O`, in the series on Staphylococcus aureus [1], the zone of inhibition at 64000 µg/mL was below 1 mm. The selectivity ratio in series [2] is above 1. For the same compound, the zone of inhibition with Staphylococcus aureus [3] is below 1 mm; in the series on Escherichia coli [4], below 1 mm; in the series on Escherichia coli [7], below 1 mm; in the series with Pseudomonas putida [10], above 3 mm; in the series with Pseudomonas putida [12], below 1 mm. In addition, the concentration for half-maximal inhibition (IC50) in the series on CCRF-CEM is above 100 µM; in the series with Vero it was 0.61 µM. In addition, the MIC is above 128 µg/mL with Staphylococcus aureus [5], above 128 µg/mL against Escherichia coli [9] and 128 µg/mL (≈ 307 µM) against Pseudomonas putida [11]. Also, the EC50 in series [6] was above 100 µM. The compound further registered an Activity with Human alphaherpesvirus 1 [8] of 0%.
Take `C[C@@]1(CO)[C@H](O)CC[C@@]2(C)[C@H]1CC[C@H]1C[C@@H]3C[C@@]12CC[C@]3(O)CO` [APHIDICOLIN]: the IC50 with Vero turned out to be 0.58 µM. In the series with Human alphaherpesvirus 1 [8], this compound returned an Activity of 100%. In the series with Human alphaherpesvirus 1 [13], the MAC was 0.02 µM.
